Calls of active or inactive are those of the source. The calls are words filed in the database; no cut-off is given here.
Tests used:
[1] = molecular target: Platelet-derived growth factor receptor (Mus musculus, UniProt P05622+P26618); assay: Inhibition of PDGFR autophosphorylation in mouse Swiss 3T3 fibroblast by immunoblotting
Outline: (§1)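 PDGFR autophosphorylation in Swiss 3T3 cells was assayed by a previously described method. IC50 was fitted to a six-concentration curve, with duplicate or triplicate determinations.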

[2] = molecular target: Platelet-derived growth factor receptor (Mus musculus) (UniProt P05622+P26618); assay: Inhibition of PDGFR autophosphorylation in mouse Swiss 3T3 fibroblast up to 10 ug/ml by immunoblotting; outline: as §1
[3] = molecular target: Receptor-type tyrosine-protein kinase FLT3 (Homo sapiens) (UniProt P36888); assay: Inhibition of FLT3 autophosphorylation in human EOL1 cells up to 10 ug/ml by immunoblotting; format: cell-based
FLT3 (Homo sapiens) = assay: Inhibition of FLT3 autophosphorylation in human EOL-1 cells up to 10 ug/ml by immunoblotting

Receptor-type tyrosine-protein kinase FLT3 (Homo sapiens), sequence (P36888 whole entry): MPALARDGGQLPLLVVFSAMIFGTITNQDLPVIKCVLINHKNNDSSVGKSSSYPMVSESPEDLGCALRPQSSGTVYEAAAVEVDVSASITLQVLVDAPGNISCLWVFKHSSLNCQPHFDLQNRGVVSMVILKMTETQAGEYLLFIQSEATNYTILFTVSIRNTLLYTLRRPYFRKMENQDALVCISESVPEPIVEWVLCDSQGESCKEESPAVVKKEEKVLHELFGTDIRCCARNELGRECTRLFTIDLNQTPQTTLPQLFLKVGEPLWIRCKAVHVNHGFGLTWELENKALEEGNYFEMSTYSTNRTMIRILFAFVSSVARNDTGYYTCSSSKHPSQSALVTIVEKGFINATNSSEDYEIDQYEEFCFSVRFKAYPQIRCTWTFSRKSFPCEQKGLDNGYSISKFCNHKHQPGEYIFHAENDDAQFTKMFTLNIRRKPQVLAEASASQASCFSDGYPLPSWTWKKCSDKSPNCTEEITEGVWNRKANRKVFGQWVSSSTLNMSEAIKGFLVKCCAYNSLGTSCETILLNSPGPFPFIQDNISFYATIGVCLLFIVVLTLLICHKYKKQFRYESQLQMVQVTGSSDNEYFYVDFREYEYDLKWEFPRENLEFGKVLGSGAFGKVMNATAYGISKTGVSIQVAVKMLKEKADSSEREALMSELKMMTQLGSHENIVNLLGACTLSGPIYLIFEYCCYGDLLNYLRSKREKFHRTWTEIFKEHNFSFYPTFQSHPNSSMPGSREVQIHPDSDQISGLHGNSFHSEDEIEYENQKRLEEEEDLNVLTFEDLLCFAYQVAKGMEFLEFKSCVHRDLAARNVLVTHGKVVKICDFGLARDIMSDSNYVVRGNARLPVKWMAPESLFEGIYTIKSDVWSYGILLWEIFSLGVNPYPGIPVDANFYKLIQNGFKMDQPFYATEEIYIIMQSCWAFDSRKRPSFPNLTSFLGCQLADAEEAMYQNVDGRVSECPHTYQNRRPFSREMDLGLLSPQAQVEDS

Compound | IC50 [1] [µM] | Activity [2] | Activity [3] | Activity (FLT3 (Homo sapiens))
Cc1ccc(NC(=O)c2ccncc2)cc1Nc1nc(-c2cccnc2)c[nH]1 | 1.8 |  | inactive | inactive
Cc1cccc(C(=O)Nc2ccc(C)c(Nc3nc(-c4cccnc4)c[nH]3)c2)c1 | 2.2 |  |  | 
COc1ccc(C(=O)Nc2ccc(C)c(Nc3nc(-c4cccnc4)c[nH]3)c2)cc1 | > 30 | inactive | inactive | 
Cc1ccc([N+](=O)[O-])cc1Nc1nc(-c2ccccc2)c[nH]1 |  | inactive | inactive | 
CC(=O)Nc1ccc(C)c(Nc2nc(-c3cccnc3)c[nH]2)c1 | 5.9 |  |  | 
Cc1ccc(NC(=O)c2ccc(CN3CCN(C)CC3)cc2)cc1Nc1nccc(-c2cccnc2)n1 [IMATINIB] | 0.3 |  |  | 
CCc1ccc(NC(=O)c2ccccc2)cc1Nc1nc(-c2cccnc2)c[nH]1 | 4.7 |  |  | 
Cc1ccc([N+](=O)[O-])cc1Nc1nc(-c2cccnc2)c[nH]1 |  | inactive | inactive | 
Cc1ccc(NC(=O)c2ccc(CN3CCN(C)CC3)cc2)cc1Nc1nc(-c2cccnc2)c[nH]1 | > 10 | inactive | inactive | 
CCc1ccc(NC(=O)c2ccccc2C)cc1Nc1nc(-c2cccnc2)c[nH]1 | 1.6 |  |  | 
CCc1ccc(NC(=O)c2cccc(C)c2)cc1Nc1nc(-c2cccnc2)c[nH]1 | 0.3 |  |  | 
CCc1ccc(NC(=O)c2ccc(C)cc2)cc1Nc1nc(-c2cccnc2)c[nH]1 | 6.5 |  |  | 
Cc1ccc(N)cc1Nc1nc(-c2ccncc2)c[nH]1 |  | inactive | inactive | 
Cc1ccc(NC(=O)c2ccccc2C)cc1Nc1nc(-c2cccnc2)c[nH]1 | 0.6 |  |  | 
Cc1ccc([N+](=O)[O-])cc1Nc1nc(-c2ccncc2)c[nH]1 |  | inactive | inactive | 
Cc1ccc(NC(=O)c2ccc(N)cc2)cc1Nc1nc(-c2cccnc2)c[nH]1 | > 30 | inactive | inactive | 

Next, values leading:

IC50 [1] [µM] | Activity [2] | Activity [3] | Activity (FLT3 (Homo sapiens)) | Compound
> 10 |  |  |  | Cc1ccc(NC(=O)c2ccc(CN3CCN(C)CC3)cc2)cc1Nc1nc(-c2ccccc2)c[nH]1
50 |  |  |  | CC(=O)Nc1ccc(C)c(Nc2nccc(-c3cccnc3)n2)c1
 | inactive | inactive |  | Nc1cccc(Nc2nc(-c3cccnc3)c[nH]2)c1
> 10 |  |  |  | Cc1ccc(NC(=O)c2ccc(CN3CCN(C)CC3)cc2)cc1Nc1nc(-c2ccncc2)c[nH]1
 | inactive | inactive |  | CCc1ccc([N+](=O)[O-])cc1Nc1nc(-c2cccnc2)c[nH]1
0.4 |  | inactive | inactive | Cc1ccc(NC(=O)c2ccc(Cl)cc2)cc1Nc1nc(-c2cccnc2)c[nH]1
6.5 |  |  |  | CN1CCN(Cc2ccc(C(=O)Nc3cccc(Nc4nc(-c5cccnc5)c[nH]4)c3)cc2)CC1
> 30 |  |  |  | CC(=O)Nc1ccc(C)c(Nc2nc(-c3ccccc3)c[nH]2)c1
> 10 |  |  |  | Cc1ccc(NC(=O)c2ccccc2)cc1Nc1nc(-c2ccncc2)c[nH]1
 | inactive | inactive |  | O=[N+]([O-])c1cccc(Nc2nc(-c3cccnc3)c[nH]2)c1
0.6 |  |  |  | Cc1ccccc1C(=O)Nc1cccc(Nc2nc(-c3cccnc3)c[nH]2)c1
7.1 |  |  |  | Cc1ccc(NC(=O)c2ccccc2)cc1Nc1nc(-c2ccccc2)c[nH]1
 | inactive | inactive |  | Cc1ccc(N)cc1Nc1nc(-c2ccccc2)c[nH]1
0.3 |  |  |  | Cc1cccc(C(=O)Nc2cccc(Nc3nc(-c4cccnc4)c[nH]3)c2)c1
> 10 | inactive | inactive |  | CCCCCCCCCCc1ccc(C(=O)Nc2ccc(C)c(Nc3nc(-c4cccnc4)c[nH]3)c2)cc1
0.1 |  |  |  | Cc1ccc(NC(=O)c2ccccc2)cc1Nc1nccc(-c2cccnc2)n1
> 10 | inactive | inactive |  | COc1cc(C(=O)Nc2ccc(C)c(Nc3nc(-c4cccnc4)c[nH]3)c2)cc(OC)c1OC
0.2 |  | inactive | inactive | Cc1ccc(C(=O)Nc2ccc(C)c(Nc3nc(-c4cccnc4)c[nH]3)c2)cc1
0.2 |  |  |  | Cc1ccc(C(=O)Nc2cccc(Nc3nc(-c4cccnc4)c[nH]3)c2)cc1
 | inactive | inactive |  | CCc1ccc(N)cc1Nc1nc(-c2cccnc2)c[nH]1
 | inactive | inactive |  | Cc1ccc(N)cc1Nc1nc(-c2cccnc2)c[nH]1
> 30 | inactive | inactive |  | Cc1ccc(NC(=O)c2ccc([N+](=O)[O-])cc2)cc1Nc1nc(-c2cccnc2)c[nH]1
0.3 |  | inactive | inactive | Cc1ccc(NC(=O)c2ccccc2)cc1Nc1nc(-c2cccnc2)c[nH]1

Reference: ChEMBL document CHEMBL1140959, “Inhibition of PDGFR tyrosine kinase activity by a series of novel N-(3-(4-(pyridin-3-yl)-1H-imidazol-2-ylamino)phenyl)amides: a SAR study on the bioisosterism of pyrimidine and imidazole” (Eur J Med Chem, 2008)
